Screening data: PubChem BioAssay, several laboratories
STK33 kinase inh = inhibitors of purified STK33 kinase, primary screen, biochemical, ADP-Glo luminescence, homogeneous, cell-free; Serine/threonine-protein kinase 33 (Homo sapiens), Q9BYT3; MBP phosphorylation; inhibition, % at 10 µM; hit rate 0.073% among 320,000;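 active means inhibition at or above 25%, using the most active replicate where run in duplicate; inactive means inhibition below 25%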
GSK3beta inhib = human GSK3beta kinase inhibitors, primary screen, biochemical, cell-free homogeneous, HTS | GST-GSK3beta kinase, ADP-Glo luminescence, 60 min; active compounds read low | hit rate 0.038% among 300,000 | Glycogen synthase kinase-3 beta (Homo sapiens), P49841 | AID 2097, 2009 | activity score (negative = inhibition), % at 10 µM;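 active means more than half of replicate wells score below -50%, meaning over 50% inhibition versus plate controls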;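 further: 0% = median DMSO wells and -100% = median GW8510 positive control wells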
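Test system – GST-tagged human GSK3beta kinase, cell-free · Incubation – 60 min enzyme reaction, room temperature · Signal – ADP-Glo luminescence · Also added – peptide substrate and ATP at 25 µM · Controls – DMSO neutral wells and GW8510 at 20 µM as positive · Buffer or medium – Tris/MgCl2 kinase buffer · Measure – Luminescence-derived activity versus plate DMSO and GW8510 wells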
MT1-MMP act inh = blockers of MT1-MMP proenzyme processing, primary screen, HT1080 RFP-PRO-GFP cells, GFP/RFP fluorescence; Matrix metalloproteinase-14 (Homo sapiens), P50281; GFP/RFP ratio fluorescence, overnight; percent of plate control window, DMSO zero; GFP/RFP ratio change, % at 20 µM; hit rate 0.061% among 360,000;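 active means GFP/RFP ratio change of at least 30% with cell ATP level not reduced by more than half and red fluorescence within 50% of control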
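Assay system: RFP-PRO-GFP reporter HT1080 cells; read-out basis: GFP/RFP fluorescence ratio; benchmarks: DMSO wells and RFP-L50D-GFP cells; doses: 20 µM single dose, 1% DMSO; schedule: overnight cell settling, then overnight compound exposure, 37 °C, 5% CO2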
DSG3 Ab inh = inhibitors of pemphigus antibody binding to DSG3, primary screen, biochemical, bead-based, flow cytometry, scFv-GFP | AID 588358, 2011 | hit rate 0.48% among 310,000 | binding (percent of control), % at 10 µM | Desmoglein-3 (Homo sapiens), P32926 | DSG3-coupled beads, scFv-anti-DSG3-GFP binding; active compounds read low;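 active means binding more than 3 SD below its plate's average and above zero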;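 further: hits lower antibody fragment binding to DSG3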
Target sequence (P32926 whole entry, looked up, the tested form may be a part): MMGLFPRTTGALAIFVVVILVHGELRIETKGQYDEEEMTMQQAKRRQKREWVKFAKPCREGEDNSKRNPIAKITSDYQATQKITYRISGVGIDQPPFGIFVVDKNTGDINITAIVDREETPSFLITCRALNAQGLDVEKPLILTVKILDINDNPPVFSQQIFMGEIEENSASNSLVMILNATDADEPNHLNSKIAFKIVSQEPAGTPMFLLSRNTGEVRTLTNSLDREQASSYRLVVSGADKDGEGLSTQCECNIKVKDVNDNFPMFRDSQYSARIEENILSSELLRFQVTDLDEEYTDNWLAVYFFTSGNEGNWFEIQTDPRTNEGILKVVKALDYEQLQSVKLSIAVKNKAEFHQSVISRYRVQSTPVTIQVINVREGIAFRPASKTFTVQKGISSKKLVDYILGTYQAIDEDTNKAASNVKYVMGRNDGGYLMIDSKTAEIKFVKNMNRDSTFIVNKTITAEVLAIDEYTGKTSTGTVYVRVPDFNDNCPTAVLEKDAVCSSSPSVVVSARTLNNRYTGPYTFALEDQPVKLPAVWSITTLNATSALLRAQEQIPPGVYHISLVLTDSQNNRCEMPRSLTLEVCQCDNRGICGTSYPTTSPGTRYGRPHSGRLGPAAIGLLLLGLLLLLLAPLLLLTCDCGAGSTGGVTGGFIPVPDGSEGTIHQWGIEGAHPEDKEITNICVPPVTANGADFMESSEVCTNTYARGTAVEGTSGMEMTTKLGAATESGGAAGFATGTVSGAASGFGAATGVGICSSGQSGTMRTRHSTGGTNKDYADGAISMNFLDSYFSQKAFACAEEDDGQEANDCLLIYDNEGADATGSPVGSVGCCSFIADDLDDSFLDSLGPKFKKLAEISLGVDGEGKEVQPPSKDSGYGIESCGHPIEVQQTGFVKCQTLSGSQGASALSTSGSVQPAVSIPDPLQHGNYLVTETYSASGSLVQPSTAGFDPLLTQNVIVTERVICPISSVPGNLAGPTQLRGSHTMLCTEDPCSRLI
GSK3A inh = blockers of GSK3A enzyme activity – biochemical, luminescence, cell-free homogeneous, HTS, primary screen. Glycogen synthase kinase-3 alpha (Homo sapiens), P49840. GSK-3 alpha kinase, ADP-Glo luminescence, 60 min. inhibition, % at 10 µM. hit rate 0.1% among 320,000. AID 2650, 2010;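 active means more than half of replicates show inhibition above 20%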;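 further: GST-tagged GSK-3 alpha with peptide substrate and 25 µM ATP; 0% = DMSO neutral wells and 100% = GW8510 positive control wells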
Starred values were filed as active, the others as inactive; ? = inconclusive; . = not tested or not shown; ! = repeats disagree. Shown are actives, neighbours in structure and some others; about 0.63% of the full set was active somewhere.

SMILES	STK33 kinase inh	GSK3beta inhib	MT1-MMP act inh	DSG3 Ab inh	GSK3A inh
COc1ccc(-c2ccc3c(N)c(C(=O)c4cccc(OC)c4)sc3n2)cc1	-1	1	-98	91	1
CC(N=Cc1c(O)c2ccccc2oc1=O)C(=O)O (stereo unspecified)	0	3	-11	51*	1
CCC(=O)N1CCC1(C)C(=O)Nc1ccc(Cl)c(Cl)c1 (stereo unspecified)	.	.	4	.	.
Cc1ccc(C(=O)N/N=C\c2ccc(-c3ccc([N+](=O)[O-])cc3)o2)cn1	2	-6	-5	119	-2
COc1ccc(NCC(=O)N/N=C2\CCc3ccccc32)cc1	-1	1	-9	106*	-1
CN(C)Cc1c(O)ccc2c1O/C(=C\C=C\c1ccccc1)C2=O	8	-54*	-44	105	46
CCNC(=O)C1(C)CCCN(C(=O)c2ccc3c(c2)C(C)(C)CCC3(C)C)C1 (stereo unspecified)	.	.	-1	.	.
COc1cccc(-c2nc(NC3CCCC3)c3ccccc3n2)c1O	0	-4	-5	?	-1
CC1=CC(=C(C#N)C#N)C=C(C)N1Cc1ccc(Cl)cc1	-1	1	5	-3.8*	0
COc1ccc(-n2c(C)cc(/C=C3\SC(=S)N(Cc4ccco4)C3=O)c2C)cc1	-1	3	-66	108	-2
O=C(COC(=O)c1ccccc1SCC(=O)NC1CCS(=O)(=O)C1)NC1CCS(=O)(=O)C1 (stereo unspecified)	-1	4	0	87	-2
CSCCC(NS(=O)(=O)c1ccc(Cl)cc1)C(=O)N1CCN(c2ccccc2)CC1 (stereo unspecified)	.	.	6	-2.0*	.
CC1=NN(c2ccc(C)cc2)C(=O)/C1=C/c1ccc(-c2cc([N+](=O)[O-])ccc2O)o1	.	3	5	108	.
O=C(CCC(=O)N1CCN(c2ccccc2F)CC1)N1CCN(c2ccccc2)CC1	-2	0	2	77*	2
COC(=O)CSc1ccc2nnc(-c3ccc(F)cc3)n2n1	3	-78*	-1	94	60*
NC(=O)c1ccc(NC(=O)c2ccc3c(c2)CCN3S(=O)(=O)c2ccccc2)cc1	-3	4	4	10*	-1
O=C1c2ccccc2C(=O)N1Cc1ccc2c(c1)OCO2	0	-3	-1	101	-1
CC1C(=O)N(Cc2cn(CCC3OCCCO3)nn2)CCS(=O)(=O)N1Cc1ccc(-c2ccc(Cl)c(Cl)c2)cc1 (stereo unspecified)	.	.	-4	104	.
C/C(=N/NC(=O)c1cc(-c2cccc([N+](=O)[O-])c2)n[nH]1)c1cccc(O)c1	0	2	14	75*	-1
Cc1ccc(NC(=O)CCCN2C(=O)/C(=C/C=C/c3ccccc3)SC2=S)cc1	-1	-16	10	85*	-1
CC(=O)N1c2ccc(S(=O)(=O)N3CCCC(C(=O)N4CCCC(C)C4)C3)cc2CC1C (stereo unspecified)	-2	1	-2	107	-1
CCn1cnc2sc(-c3ccccc3)cc2c1=O	1	2	-1	98	2
COc1ccc(C(=O)O/N=C(\C)c2ccccc2)cc1	29*	-28	-7	105	25
O=C(O)c1cccc(-n2cccc2/C=C2/NC(=O)N(c3ccc(Cl)cc3)C2=O)c1	.	.	-6	41*	.
O=c1c(O)c(-c2ccccc2)oc2cc(O)cc(O)c12	.	.	-9	.	.
COc1ccc(-n2ccc(=O)c(C(=O)Nc3ccc(S(=O)(=O)Nc4nccs4)cc3)n2)cc1	1	1	-5	49*	0
O=C(COc1ccc(C(=S)N2CCOCC2)cc1Cl)Nc1ccccc1Cl	0	2	5	83*	-1
O=C1COc2ccc(C(=O)COC(=O)CCSc3ccccc3)cc2N1	5	7	0	73*	-2
CCOC(=O)N1CCN(C(C(=O)NC2CCCC2)C(C)C)CC1 (stereo unspecified)	.	.	3	.	.
